Data: ChEMBL document CHEMBL5034002, “Benzoheterocyclic Oxime Carbamates Active against Mycobacterium tuberculosis: Synthesis, Structure-Activity Relationship, Metabolism, and Biology Triaging” (J Med Chem, 2021)
Values after ≈ are worked out from the molar mass of the structure shown. Active and inactive are the calls of the source. The calls are words filed in the database; no cut-off is given here.

What was measured:
[1] = system: CHO; assay: Cytotoxicity against CHO cells; format: cell-based; conditions: Cricetulus griseus
Procedure, shortened: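 Cytotoxicity measured on Chinese hamster ovary (CHO) cells.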

[2] = system: Mycobacterium tuberculosis; assay: Antitubercular activity against Mycobacterium tuberculosis H37RvMA incubated for 14 days in GAST/FE medium by Alamar blue assay; format: functional; conditions: 336 h, time 14 day
Procedure, shortened: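 Mtb H37RvMa grown in GAST/Fe medium, 14 day incubation with compound, growth read by Alamar Blue.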

[3] = system: Mycobacterium tuberculosis; assay: Antitubercular activity against Mycobacterium tuberculosis H37RvMA infected in THP-1 cells assessed as intracellular bacterial growth at 10 uM measured over 6 days; format: functional, organism-based; conditions: time 6.0 day
Procedure, shortened: (§1)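 THP-1 macrophages infected in vitro with Mtb H37RvMa, then treated with compound over 6 days (10 μM, or increasing concentrations up to 80 μM). Intracellular bacterial growth was compared with untreated control at day 6 post treatment by one-way ANOVA with Dunnett's test.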

[4] = Kinetic solubility of the compound in pH 6.5; format: physicochemical; conditions: buffer, read-out: Kinetic_solubility
[5] = system: Mycobacterium tuberculosis; assay: Antitubercular activity against Mycobacterium tuberculosis H37RvMA infected in THP-1 cells assessed as intracellular bacterial growth at 80 uM measured over 6 days; format: functional, organism-based; conditions: time 6.0 day; procedure, shortened: as §1
[6] = system: Mycobacterium tuberculosis; assay: Drug degradation in Mycobacterium tuberculosis H37RvMA assessed as compound hydrolysis at 0.1 uM incubated over 96 hrs by LC-MS/MS analysis; format: functional, organism-based
Procedure, shortened: (§2)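 Compound at 0.1 μM in 7H9/OADC medium was added to log-phase Mtb H37RvMa culture and sampled over 96 h, earliest at 3 h. Controls were heat-killed culture and sterile medium. Analysis by LC-MS/MS as analyte/internal standard peak area ratio, expressed as % of mean time-zero ratio. One-way ANOVA with Dunnett's test against medium control at each time point.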

[7] = system: Mycobacterium tuberculosis; assay: Antitubercular activity against Mycobacterium tuberculosis H37RvMA infected in THP-1 cells assessed as intracellular bacterial growth measured over 6 days; format: functional, organism-based; conditions: dose 10-80 µM, time 6.0 day; procedure, shortened: as §1
[8] = Stability in mouse liver microsomes assessed as compound remaining after 30 mins; format: ADME, Microsome; conditions: read-out: Stability
[9] = system: Mycobacterium tuberculosis; assay: Drug degradation in Mycobacterium tuberculosis H37RvMA at 0.1 uM incubated over 96 hrs by LC-MS/MS analysis; format: functional, organism-based; procedure, shortened: as §2
[10] = Stability in human liver microsomes assessed as compound remaining after 30 mins; format: ADME, Microsome; conditions: read-out: Stability
[11] = system: Mycobacterium tuberculosis; assay: Antitubercular activity against Mycobacterium tuberculosis H37RvMA incubated for 14 days in 7H9/OHADC medium by Alamar blue assay; format: functional; conditions: 336 h, time 14 day
[12] = system: Pseudomonas aeruginosa; assay: Antibacterial activity against Pseudomonas aeruginosa ATCC 27853; format: functional
[13] = system: Acinetobacter baumannii; assay: Antibacterial activity against Acinetobacter baumannii ATCC 19606; format: functional
[14] = Stability in rat liver microsomes assessed as compound remaining after 30 mins; format: ADME, Microsome; conditions: read-out: Stability
[15] = system: Staphylococcus aureus; assay: Antibacterial activity against Staphylococcus aureus ATCC 25923; format: functional
[16] = system: Klebsiella pneumoniae; assay: Antibacterial activity against Klebsiella pneumoniae BAA-1705; format: functional; conditions: ATCC BAA-1705
[17] = Stability in human liver S9 fraction assessed as compound remaining after 40 mins; format: ADME, subcellular; conditions: read-out: Stability
[18] = system: Enterobacter cloacae; assay: Antibacterial activity against Enterobacter cloacae; format: functional
[19] = target: Voltage-gated inwardly rectifying potassium channel KCNH2 (Homo sapiens, UniProt Q12809); assay: Inhibition of human ERG by Ionworks electrophysiology assay
Chain of Voltage-gated inwardly rectifying potassium channel KCNH2 (Q12809 whole entry): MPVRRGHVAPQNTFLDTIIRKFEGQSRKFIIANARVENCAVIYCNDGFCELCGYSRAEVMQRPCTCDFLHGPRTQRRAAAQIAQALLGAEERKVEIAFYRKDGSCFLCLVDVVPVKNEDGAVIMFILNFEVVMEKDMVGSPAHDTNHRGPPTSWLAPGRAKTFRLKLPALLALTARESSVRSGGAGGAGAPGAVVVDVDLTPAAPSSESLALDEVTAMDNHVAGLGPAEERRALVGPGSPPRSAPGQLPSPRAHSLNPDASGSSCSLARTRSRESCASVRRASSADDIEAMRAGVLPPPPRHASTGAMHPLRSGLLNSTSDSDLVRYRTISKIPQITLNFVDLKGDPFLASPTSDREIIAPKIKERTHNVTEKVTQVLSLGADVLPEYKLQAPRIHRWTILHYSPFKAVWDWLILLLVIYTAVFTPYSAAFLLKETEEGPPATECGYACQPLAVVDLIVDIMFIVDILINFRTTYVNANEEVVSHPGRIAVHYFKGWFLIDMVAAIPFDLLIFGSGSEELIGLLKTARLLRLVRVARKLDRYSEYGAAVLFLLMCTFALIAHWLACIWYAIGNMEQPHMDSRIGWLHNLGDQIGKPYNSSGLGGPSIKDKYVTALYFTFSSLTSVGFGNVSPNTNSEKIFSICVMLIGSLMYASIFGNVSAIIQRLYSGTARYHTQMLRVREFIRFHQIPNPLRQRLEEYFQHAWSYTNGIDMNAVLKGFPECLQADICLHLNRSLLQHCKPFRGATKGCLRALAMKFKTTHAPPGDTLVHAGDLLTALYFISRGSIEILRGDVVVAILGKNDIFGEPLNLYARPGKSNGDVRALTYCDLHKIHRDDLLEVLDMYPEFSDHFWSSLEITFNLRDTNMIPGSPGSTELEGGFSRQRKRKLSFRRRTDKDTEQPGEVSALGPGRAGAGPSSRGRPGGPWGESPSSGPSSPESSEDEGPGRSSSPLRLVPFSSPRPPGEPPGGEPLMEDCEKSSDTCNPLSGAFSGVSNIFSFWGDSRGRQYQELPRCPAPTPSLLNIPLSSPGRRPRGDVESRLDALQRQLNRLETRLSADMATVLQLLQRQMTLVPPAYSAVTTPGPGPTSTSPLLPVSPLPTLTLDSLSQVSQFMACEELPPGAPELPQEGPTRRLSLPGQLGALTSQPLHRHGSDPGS
Procedure, shortened: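 hERG inhibition measured by electrophysiology on IonWorks HT.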

[20] = system: Escherichia coli; assay: Antibacterial activity against Escherichia coli ATCC 25922; format: functional

Row | Compound | IC50 [1] [µM] | MIC [2] [µM] | also measured
1 | CN(C)C(=O)O/N=C(\C#N)c1nc2cc(Cl)ccc2o1 | > 100 | < 0.24 | 
2 | CN(C)C(=O)O/N=C(\C#N)c1nc2cc(Br)ccc2o1 |  | < 0.24 | 
3 | Cc1nc(/C(=N\O)c2nc3ccccc3s2)no1 |  | > 160 | 
4 | O/N=C(\c1ccccc1)c1nc2ccccc2s1 | > 100 | > 50 | 
5 | COC(=O)c1ccc2nc(/C(C#N)=N/OC(=O)N(C)C)oc2c1 | 7.05 | < 0.24 | 
6 | CN(C)S(=O)(=O)O/N=C(\C#N)c1nc2ccccc2s1 | 91.3 | 0.3 (≈ 0.0931 µg/mL) | 
7 | Cc1cnc(/C(=N\O)c2nc3ccccc3s2)s1 | 29 | 3.13 (≈ 0.862 µg/mL) | 
8 | N#C/C(=N\OCc1ccncc1)c1nc2ccccc2s1 |  | 20 (≈ 5.89 µg/mL) | 
9 | NNC(=O)c1ccncc1 [ISONIAZID] |  | 0.14 (≈ 0.0192 µg/mL) | 
10 | O/N=C(\c1ccc2ncsc2c1)c1nc2ccccc2s1 | > 50 | > 125 | 
11 | N#C/C(=N\O)c1nc2ccccc2o1 |  | > 160 | Activity [3]: inactive
12 | Cc1nnc(/C(=N\O)c2nc3ccccc3s2)s1 | 38 | 2.5 (≈ 0.691 µg/mL) | 
13 | Cc1ccc2oc(/C(C#N)=N/OC(=O)N(C)C)nc2c1 | > 100 | < 0.24 | 
14 | CN(C)C(=O)O/N=C(\C#N)c1ccccn1 |  | 9.4 (≈ 2.05 µg/mL) | solubility kinetic [4]: 175 µM (≈ 38.2 µg/mL)
15 | C/C(=N\O)c1nc2ccccc2s1 | > 100 | > 125 | 
16 | N#C/C(=N\OCc1cccnc1)c1nc2ccccc2s1 |  | > 160 | 
17 | O/N=C(/c1nc2ccccc2s1)C1CCCC1 | 83.5 | > 125 | 
18 | CN(C)C(=O)O/N=C(\C#N)c1nc2ccc(Cl)cc2o1 | > 100 | < 0.24 | Activity [5]: Active; Drug degradation [6]: Unstable; Activity [7]: Dose-Dependent Effect; Activity [3]: inactive
19 | CN(C)C(=O)O/N=C(\C#N)c1nc2ccccc2o1 | > 100 | 0.3 (≈ 0.0775 µg/mL) | remaining at 0.5 h [8]: > 99%; Drug degradation [9]: Unstable; remaining at 0.5 h [10]: > 99%; MIC [11]: 0.6 µM (≈ 0.155 µg/mL); MIC [12]: > 125 µM; MIC [13]: > 125 µM; remaining at 0.5 h [14]: 98%; MIC [15]: > 125 µM; MIC [16]: > 125 µM; remaining at 40 min [17]: 60%; Activity [3]: inactive; MIC [18]: > 125 µM; IC50 [19]: > 33 µM; solubility kinetic [4]: 18 µM (≈ 4.65 µg/mL); MIC [20]: > 125 µM
20 | CN(C)C(=O)O/N=C(\C#N)c1nc2ccc(C(F)(F)F)cc2o1 | 46.3 | < 0.24 | 
21 | N#C/C(=N\OCc1ccccc1)c1nc2ccccc2s1 |  | 20 (≈ 5.87 µg/mL) | 
22 | CCCO/N=C(\C#N)c1nc2ccccc2s1 |  | > 160 | 
23 | CN(C)C(=O)O/N=C(\C#N)c1nc2ccccc2[nH]1 |  | 9.4 (≈ 2.42 µg/mL) | solubility kinetic [4]: 29 µM (≈ 7.46 µg/mL)
24 | CC(=O)Nc1ccc2nc(/C(C#N)=N/OC(=O)N(C)C)oc2c1 | > 100 | 5.2 (≈ 1.64 µg/mL) | 
25 | CS(=O)(=O)O/N=C(\C#N)c1nc2ccccc2s1 |  | 0.5 (≈ 0.141 µg/mL) | 
26 | Cc1ccc2nc(/C(C#N)=N/OC(=O)N(C)C)oc2c1 | > 100 | < 0.16 | Activity [3]: inactive
27 | CCOC(=O)CO/N=C(\C#N)c1nc2ccccc2s1 |  | > 160 | 
28 | CON=C(c1nc2ccccc2s1)c1nc2ccccc2s1 | > 50 | > 125 | 

Row | Compound | IC50 [1] [µM] | MIC [2] [µM] | also measured
29 | OC(O)(c1nc2ccccc2s1)C(F)(F)F |  | > 50 | solubility kinetic [4]: 184 µM (≈ 45.9 µg/mL)
30 | CN(C)C(=O)CO/N=C(\C#N)c1nc2ccccc2s1 |  | > 160 | 
31 | CN(C)C(=O)O/N=C(\C#N)c1nc2cc(F)ccc2o1 |  | < 0.24 | 
32 | CN(C)C(=O)O/N=C(\C#N)c1nc2ccc(Br)cc2o1 | > 100 | < 0.24 | 
33 | Cc1cccc2oc(/C(C#N)=N/OC(=O)N(C)C)nc12 | > 100 | < 0.24 | 
34 | Cc1ccc2nc(/C(C#N)=N/OS(=O)(=O)N(C)C)oc2c1 |  | 5 (≈ 1.54 µg/mL) | 
35 | CO/N=C(\C#N)c1nc2ccccc2s1 |  | 160 (≈ 34.8 µg/mL) | 
36 | Cc1ccc2nc(/C(C#N)=N/O)oc2c1 | > 100 | > 160 | Drug degradation [9]: Unstable; Activity [3]: inactive
37 | N#C/C(=N\[O-])c1ccccc1.[Na+] |  | > 50 | solubility kinetic [4]: 56 µM
38 | O/N=C(\c1nnc(C(F)(F)F)s1)c1nc2ccccc2s1 | 15.6 | 0.78 (≈ 0.258 µg/mL) | remaining at 0.5 h [8]: 71%; remaining at 0.5 h [10]: > 99%; MIC [11]: 1.2 µM (≈ 0.396 µg/mL); MIC [12]: > 125 µM; MIC [13]: > 125 µM; remaining at 0.5 h [14]: 86%; MIC [15]: > 125 µM; MIC [16]: > 125 µM; MIC [18]: > 125 µM; solubility kinetic [4]: 67 µM (≈ 22.1 µg/mL); MIC [20]: > 125 µM
39 | O/N=C(\c1cnccn1)c1nc2ccccc2s1 | 11.7 | 3.6 (≈ 0.923 µg/mL) | 
40 | CO[C@H]1/C=C/O[C@@]2(C)Oc3c(C)c(O)c4c(O)c(c(/C=N/N5CCN(C)CC5)c(O)c4c3C2=O)NC(=O)/C(C)=C\C=C\[C@H](C)[C@H](O)[C@@H](C)[C@@H](O)[C@@H](C)[C@H](OC(C)=O)[C@@H]1C [RIFAMPIN] |  | 0.009 (≈ 0.00741 µg/mL) | 
41 | CN(C)C(=O)O/N=C(\C#N)c1ccccc1 |  | 9.4 (≈ 2.04 µg/mL) | 
42 | N#C/C(=N\OCc1ccccn1)c1nc2ccccc2s1 |  | > 160 | 
43 | CN(C)C(=O)O/N=C(\C#N)c1nc2ccc(F)cc2o1 | > 100 | < 0.24 | 
44 | O/N=C(\c1cnco1)c1nc2ccccc2s1 | > 100 | 50 (≈ 12.3 µg/mL) | 
45 | O/N=C(/c1nc2ccccc2s1)C(F)(F)F |  | 37 (≈ 9.11 µg/mL) | 
46 | [O-][n+]1onc(-c2nc3ccccc3s2)c1-c1nc2ccccc2s1 |  | > 50 | solubility kinetic [4]: < 5 µM
47 | N#C/C(=N\O)c1ccccn1 |  | > 50 | solubility kinetic [4]: 202 µM (≈ 29.7 µg/mL)
48 | O/N=C/c1nc2ccccc2s1 |  | > 160 | 
49 | O/N=C(/c1nc2ccccc2s1)C1CCCCC1 | 51.6 | > 125 | 
50 | CN(C)C(=O)O/N=C(\C#N)c1nc2ccccc2s1 | > 100 | < 0.16 | 
51 | Cc1nnc(/C(=N\O)c2nc3ccccc3s2)o1 |  | 160 (≈ 41.6 µg/mL) | 
52 | ON=C(c1nc2ccccc2s1)c1nc2ccccc2s1 | > 100 | 0.8 (≈ 0.249 µg/mL) | 
53 | CN(C)C(=O)O/N=C(\C#N)c1nc2ccc([N+](=O)[O-])cc2o1 | 46.8 | < 0.24 | 
54 | N#C/C(=N\O)c1nc2ccccc2s1 | > 100 | > 160 | 
55 | Nc1nonc1-c1nc2ccccc2s1 |  | > 50 | solubility kinetic [4]: 5 µM (≈ 1.09 µg/mL)
